The source made the active and inactive calls. The calls are words filed in the database; no cut-off is given here.
Key:
[1] = target: Ribonuclease pancreatic (Bos taurus) (UniProt P61823); assay: Inhibition of RNase A-mediated degradation of yeast tRNA assessed as residual tRNA band by agarose gel electrophoresis relative to control
[2] = species: Gallus gallus; assay: Antiangiogenic activity against angiogenin-induced angiogenesis in chicken eggs at 150 uM for 10 days measured after 48 hrs by CAM assay; assay type: functional; conditions: Egg
Summary of the method: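 Chick embryo chorioallantoic membrane exposed through a small hole drilled in the shell on day 2. 10 µl aliquots of angiogenin, alone or mixed with compound, dried on transparent discs, which were inverted onto the CAM on day 10. Response read after 48 h as density of blood vessel formation against a control set.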

[3] = target: Ribonuclease pancreatic (Bos taurus) (UniProt P61823); assay: Binding affinity to RNase A by fluorescence quenching

Sequence of Ribonuclease pancreatic (Bos taurus) (P61823 whole entry, looked up): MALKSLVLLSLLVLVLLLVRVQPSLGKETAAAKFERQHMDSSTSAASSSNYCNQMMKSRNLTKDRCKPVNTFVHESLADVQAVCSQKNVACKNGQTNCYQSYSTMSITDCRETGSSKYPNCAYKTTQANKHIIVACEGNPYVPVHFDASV

Structure (SMILES) | Ratio [1] | Kb [3] [×10⁴ /M] | Activity [2]
Oc1cc(O)c2c(c1)OC(c1ccc(O)c(O)c1)C(O)C2 (stereo not drawn) | 0.331 | – | –
Oc1cc(O)c2c(c1)O[C@H](c1ccc(O)c(O)c1)[C@H](O)C2 | 0.295 | – | –
Oc1ccc([C@H]2c3c(O)cc(O)cc3O[C@H](c3ccc(O)c(O)c3)[C@@H]2O)c(O)c1 | 0.659 | 2.42 | Active
Nc1ccn([C@@H]2O[C@H](CO)[C@@H](OP(=O)(O)O)[C@H]2O)c(=O)n1 | 0.71 | – | –

The next lines start with results.

Ratio [1] | Kb [3] [×10⁴ /M] | Structure (SMILES) | Activity [2]
0.612 | 1.37 | Oc1ccc([C@@H]2c3c(O)cc(O)cc3O[C@H](c3ccc(O)c(O)c3)[C@H]2O)c(O)c1 | –
0.699 | 3.14 | Oc1cc(O)c([C@@H]2c3c(O)cc(O)cc3O[C@H](c3ccc(O)c(O)c3)[C@@H]2O)c(O)c1 | –
0.704 | 6.76 | Oc1cc(O)c([C@H]2c3c(O)cc(O)cc3O[C@H](c3ccc(O)c(O)c3)[C@@H]2O)c(O)c1 | Active

— ChEMBL document CHEMBL1221325, “Synthesis and ribonuclease A inhibition activity of resorcinol and phloroglucinol derivatives of catechin and epicatechin: Importance of hydroxyl groups” (Bioorg Med Chem, 2010)
